Test results: ChEMBL document CHEMBL4613282, “Novel N-Substituted Benzomorphan-Based Compounds: From MOR-Agonist/DOR-Antagonist to Biased/Unbiased MOR Agonists” (ACS Med Chem Lett, 2020)
Activity calls are given as the source filed them. No cut-off for these calls is given here.

Columns and labels:
[1] = biological target: Mu-type opioid receptor (Rattus norvegicus, UniProt P33535); assay: Displacement of [3H]-DAMGO from MOR in rat brain membranes incubated for 45 mins by liquid scintillation counting; assay type: cell membranes, Membrane
Procedure, shortened: (§1)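 Ki as mean ± SEM of three separate experiments, each run in duplicate.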

[2] = biological target: Delta-type opioid receptor (Rattus norvegicus, UniProt P33533); assay: Displacement of [3H]DPDPE from DOR in rat brain membranes incubated for 45 mins by liquid scintillation counting; assay type: cell membranes, Membrane; procedure, shortened: as §1
[3] = biological target: Kappa-type opioid receptor (Cavia porcellus, UniProt P41144); assay: Displacement of [3H]-U69,593 from KOR in guinea pig brain membranes incubated for 30 mins by liquid scintillation counting; assay type: cell membranes, Membrane
Procedure, shortened: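 KOR binding measured as [3H]U69,593 displacement. Ki as mean ± SEM of three separate experiments, each run in duplicate.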

[4] = system: Mus musculus; assay: Antihyperalgesic activity in sc dosed PGE2-induced CD1 mouse model of thermal hyperalgesia assessed as increase in paw withdrawl latency pretreated with compound for 20 mins before PGE2 stimulation for 10 mins by radiant heat […] method; assay type: functional, organism-based
Procedure, shortened: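 Mice given compound or solvent s.c. 20 min before intraplantar PGE2 or saline. Hindpaw withdrawal latency to radiant heat measured in the injected paw 10 min after the i.pl. injection. Test compounds dosed 8–16 mg/kg; morphine 1–3 mg/kg and LP1 1–4 mg/kg as comparators. One-way ANOVA with Bonferroni test.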

[5] = biological target: Mu-type opioid receptor (Homo sapiens) (UniProt P35372); assay: Agonist activity at EE-tagged MOR (unknown origin) expressed in human HEK293 cells assessed as inhibition of forskolin-induced cAMP accumulation at 10 uM after 30 mins by GloSensor cAMP assay; assay type: functional, cell-based
Procedure, shortened: (§2)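 HEK293 cells stably expressing MOR, stimulated with 50 μM forskolin in the presence of a range of compound concentrations, up to 10–5 M. Read-out is cAMP accumulation as % of maximum. Triplicate determinations in three independent experiments, mean ± SEM.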

[6] = Toxicity in PGE2-induced CD1 mouse model of thermal hyperalgesia assessed as effect on gastrointestinal transit at 8 to 16 mg/kg, sc dosed 30 mins before charcoal suspension administration and measured after 30 mins (reference value: 30 cm); assay type: organism-based; details: in vivo, 0.5 h
Procedure, shortened: (§3)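 Run straight after the PGE2 hyperalgesia test, i.e. 30 min after s.c. dosing. Mice received 0.5% charcoal suspension intragastrically. Distance travelled by charcoal along the small intestine measured 30 min after ingestion. Mean ± SEM of 6–7 mice; one-way ANOVA with Bonferroni test versus the saline group.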

[7] = biological target: Mu-type opioid receptor (Homo sapiens) (UniProt P35372); assay: Agonist activity at EE-tagged MOR (unknown origin) expressed in human HEK293 cells assessed as increase in ERK1/2 phosphorylation at 1 uM after 15 mins by Western blot analysis; assay type: cell-based
Procedure, shortened: (§4)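 Serum-starved HEK293 cells stably expressing MOR exposed to 1 μM compound for 5, 10 or 15 min. Lysates run on 10% SDS-PAGE and immunoblotted for phospho-ERK1,2, with α-tubulin reprobe as loading check. […] Three independent experiments.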

[8] = biological target: Mu-type opioid receptor (Homo sapiens) (UniProt P35372); assay: Agonist activity at EE-tagged MOR (unknown origin) expressed in human HEK293 cells assessed as increase in ERK1/2 phosphorylation at 1 uM after 5 mins by Western blot analysis; assay type: cell-based; procedure, shortened: as §4
[9] = system: Mus musculus; assay: Antihyperalgesic activity in sc dosed PGE2-induced CD1 mouse model of thermal hyperalgesia at 8 to 16 mg/kg, sc pretreated for 20 mins before PGE2 stimulation and measured after 10 mins by radiant heat […] method; assay type: functional, organism-based
[10] = Toxicity in PGE2-induced CD1 mouse model of thermal hyperalgesia assessed as effect on gastrointestinal transit at 4 mg/kg, sc dosed 30 mins before charcoal suspension administration and measured after 30 mins (reference value: 30 cm); assay type: organism-based; details: in vivo, 0.5 h; procedure, shortened: as §3
[11] = system: Mus musculus; assay: Antinociceptive activity in Swiss […] mouse assessed as effect on tail flick latency at 2.5 to 7.5 mg/kg, ip after 90 mins by radiant heat tail-flick method; assay type: functional, organism-based
Procedure, shortened: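 Mouse tail-flick test after 2.5–7.5 mg/kg i.p.; saline-treated group as control. Tail-flick latency (s) followed over 90 min. Mean ± SEM from 6–8 mice.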

[12] = biological target: Mu-type opioid receptor (Homo sapiens) (UniProt P35372); assay: Biased agonist activity at EE-tagged MOR (unknown origin) expressed in human HEK293 cells assessed as increase in ERK1/2 phosphorylation levels at 1 uM after 15 mins by Western blot analysis; assay type: cell-based; procedure, shortened: as §4
[13] = biological target: Mu-type opioid receptor (Homo sapiens) (UniProt P35372); assay: Agonist activity at EE-tagged MOR (unknown origin) expressed in human HEK293 cells assessed as inhibition of forskolin-induced cAMP accumulation at 10 uM after 30 mins by GloSensor cAMP assay relative to control; assay type: functional, cell-based; procedure, shortened: as §2

Sequence of Mu-type opioid receptor (P33535 whole entry): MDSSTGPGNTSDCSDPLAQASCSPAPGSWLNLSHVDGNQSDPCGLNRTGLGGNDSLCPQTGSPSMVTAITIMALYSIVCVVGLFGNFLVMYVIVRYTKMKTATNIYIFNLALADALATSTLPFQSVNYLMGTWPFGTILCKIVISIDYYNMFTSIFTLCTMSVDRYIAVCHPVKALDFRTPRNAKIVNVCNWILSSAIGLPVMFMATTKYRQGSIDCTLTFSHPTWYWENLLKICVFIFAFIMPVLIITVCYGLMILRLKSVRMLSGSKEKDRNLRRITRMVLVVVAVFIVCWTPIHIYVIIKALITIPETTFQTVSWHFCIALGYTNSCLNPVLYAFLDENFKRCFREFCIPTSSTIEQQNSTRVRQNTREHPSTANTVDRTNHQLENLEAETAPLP
Sequence of Delta-type opioid receptor (P33533 whole entry): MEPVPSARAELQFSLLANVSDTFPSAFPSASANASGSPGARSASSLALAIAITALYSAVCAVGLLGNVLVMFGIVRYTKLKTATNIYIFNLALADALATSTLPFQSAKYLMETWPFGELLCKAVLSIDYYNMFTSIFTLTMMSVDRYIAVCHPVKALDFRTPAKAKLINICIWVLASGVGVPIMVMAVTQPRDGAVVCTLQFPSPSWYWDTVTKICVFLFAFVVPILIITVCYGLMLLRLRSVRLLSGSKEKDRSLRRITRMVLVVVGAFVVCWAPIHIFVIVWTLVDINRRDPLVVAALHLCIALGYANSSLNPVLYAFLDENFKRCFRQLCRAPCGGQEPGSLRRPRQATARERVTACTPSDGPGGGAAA
Sequence of Mu-type opioid receptor (Homo sapiens) (P35372 whole entry): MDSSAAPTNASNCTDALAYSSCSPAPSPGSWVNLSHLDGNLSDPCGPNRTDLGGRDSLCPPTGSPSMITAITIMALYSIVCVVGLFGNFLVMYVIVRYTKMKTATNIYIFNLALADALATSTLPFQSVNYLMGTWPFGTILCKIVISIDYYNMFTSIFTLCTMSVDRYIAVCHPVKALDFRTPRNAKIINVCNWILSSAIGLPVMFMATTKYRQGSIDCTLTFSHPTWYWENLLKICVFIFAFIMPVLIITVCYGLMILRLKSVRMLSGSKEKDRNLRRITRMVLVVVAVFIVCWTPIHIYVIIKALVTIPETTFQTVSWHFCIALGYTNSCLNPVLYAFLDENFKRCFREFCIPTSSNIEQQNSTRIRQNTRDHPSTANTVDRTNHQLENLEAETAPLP
Sequence of Kappa-type opioid receptor (P41144 whole entry): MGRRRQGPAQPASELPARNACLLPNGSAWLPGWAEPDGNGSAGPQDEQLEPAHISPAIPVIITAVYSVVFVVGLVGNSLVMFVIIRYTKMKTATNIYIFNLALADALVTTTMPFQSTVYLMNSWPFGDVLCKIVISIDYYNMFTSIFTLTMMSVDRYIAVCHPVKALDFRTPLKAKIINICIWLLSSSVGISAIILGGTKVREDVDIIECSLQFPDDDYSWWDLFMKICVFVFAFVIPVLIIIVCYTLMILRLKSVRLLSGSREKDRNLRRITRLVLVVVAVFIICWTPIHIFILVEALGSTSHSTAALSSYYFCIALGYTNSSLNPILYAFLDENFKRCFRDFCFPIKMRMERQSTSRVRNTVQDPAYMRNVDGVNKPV

| SMILES | Ki [1] | Ki [2] | Ki [3] | further results |
| --- | --- | --- | --- | --- |
| Cc1cccc(C)c1N(Cc1ccccc1)C(=O)CCN1CC[C@@]2(C)c3cc(O)ccc3C[C@@H]1[C@@H]2C | 400 nM | > 5000 nM | > 3000 nM |  |
| CN1CC[C@]23c4c5ccc(O)c4O[C@H]2[C@@H](O)C=C[C@H]3[C@H]1C5 |  |  |  | Activity [4]: Dose-dependent effect |
| Cc1ccc(N(Cc2ccccc2)C(=O)CCN2CC[C@@]3(C)c4cc(O)ccc4C[C@@H]2[C@@H]3C)c(C)c1 | 165 nM | > 5000 nM | > 2000 nM |  |
| CCc1cccc(C)c1N(Cc1ccccc1)C(=O)CCN1CC[C@@]2(C)c3cc(O)ccc3C[C@@H]1[C@@H]2C | 1540 nM | > 5000 nM | 151 nM |  |
| Cc1cc(C)c(NC(=O)CCN2CC[C@@]3(C)c4cc(O)ccc4C[C@@H]2[C@@H]3C)c(C)c1 | 43.7 nM | > 2000 nM | 313 nM | inhibition [5]: inactive |
| Oc1ccc2c3c1O[C@H]1c4[nH]c5ccccc5c4C[C@@]4(O)[C@@H](C2)N(CC2CC2)CC[C@]314 [NALTRINDOLE] |  | 0.83 nM |  |  |
| Cc1ccc(NC(=O)CCN2CC[C@@]3(C)c4cc(O)ccc4C[C@@H]2[C@@H]3C)c(C)c1 | 20.8 nM | 474 nM | 340 nM | Activity [6]: 30 cm; inhibition [5]: inactive; Activity [7]: inactive; Activity [8]: Active; Activity [9]: inactive |
| Cc1cc(C)c(N(Cc2ccccc2)C(=O)CCN2CC[C@@]3(C)c4cc(O)ccc4C[C@@H]2[C@@H]3C)c(C)c1 | 504 nM | > 5000 nM | 444 nM |  |
| Cc1ccc(NCCN2CC[C@@]3(C)c4cc(O)ccc4C[C@@H]2[C@@H]3C)c(C)c1 | 129 nM | > 5000 nM | > 1000 nM |  |
| Cc1ccc(C)c(NCCN2CC[C@@]3(C)c4cc(O)ccc4C[C@@H]2[C@@H]3C)c1 | 182 nM | > 5000 nM | > 2000 nM |  |
| C[C@H]1[C@H]2Cc3ccc(O)cc3[C@]1(C)CCN2CCC(=O)N(Cc1ccccc1)c1ccccc1 | 606 nM | > 5000 nM | > 5000 nM |  |
| C[C@H]1[C@H]2Cc3ccc(O)cc3[C@]1(C)CCN2CCC(=O)Nc1ccccc1 |  |  |  | Activity [10]: Toxic; Activity [7]: inactive; Activity [8]: Active |
| Cc1ccc(C)c(NC(=O)CCN2CC[C@@]3(C)c4cc(O)ccc4C[C@@H]2[C@@H]3C)c1 | 7.9 nM | 478 nM | 480 nM | Activity [6]: 30 cm; Activity [11]: inactive; Activity [9]: inactive; Activity [12]: Active; inhibition [13]: 50% |
| CCc1cccc(C)c1NC(=O)CCN1CC[C@@]2(C)c3cc(O)ccc3C[C@@H]1[C@@H]2C | 14.9 nM | 198 nM | 320 nM | Activity [6]: 30 cm; inhibition [5]: inactive; Activity [7]: inactive; Activity [8]: Active; Activity [9]: inactive |
| C[C@H]1[C@H]2Cc3ccc(O)cc3[C@]1(C)CCN2CCN(Cc1ccccc1)c1ccccc1 | 244 nM | > 1000 nM | > 3000 nM |  |
| Cc1cccc(C)c1NC(=O)CCN1CC[C@@]2(C)c3cc(O)ccc3C[C@@H]1[C@@H]2C | 7.4 nM | 277 nM | 252 nM | Activity [6]: 30 cm; inhibition [5]: inactive; Activity [11]: inactive; Activity [7]: inactive; Activity [8]: Active; Activity [9]: inactive |
